Experimental data pooled from the literature.
Compare with care: the assays were run in different laboratories.
Organism: Leishmania donovani
Observed: parasite growth

SMILES | assay | system | conditions | IC50
Fc1cccc(Nc2nc(-c3ccccn3)nc3ccccc23)c1 | – | THP-1 | intracellular, amastigote | 1400 nM
Cc1cc(NC(=O)Nc2ccc3c(c2)OC(F)(F)O3)cc(C(F)(F)F)n1 | – | – | intracellular, amastigote | 860 nM
C[C@@H]1[C@H](O)[C@@H](C)/C=C/C=C/C=C/C=C/C=C/C=C/C=C/[C@H](O[C@@H]2O[C@H](C)[C@@H](O)[C@H](N)[C@@H]2O)C[C@@H]2O[C@](O)(C[C@@H](O)C[C@@H](O)[C@H](O)CC[C@@H](O)C[C@@H](O)CC(=O)O[C@H]1C)C[C@H](O)[C@H]2C(=O)O | resazurin | – | promastigote | 0.19 µg/mL
N=C(N)c1ccc(OCCCCCOc2ccc(C(=N)N)cc2)cc1 | resazurin | – | 48 h, promastigote | 1 µg/mL
O=[N+]([O-])c1c(CS(=O)(=O)c2ccccc2)nc2c(Br)cc(Br)cn12 | MTT | – | 72 h, promastigote | 1800 nM
CCC/C=C/c1cc2c(C=O)c(O)c(CC=C(C)C)cc2o1 | resazurin | – | 48 h, promastigote | 6.2 µg/mL
COc1cc(NC(C)CCCN)c2ncccc2c1 (centres unmarked) | resazurin | – | promastigote | 19.9 µg/mL
c1ccc(CNc2nc(-c3ccccn3)nc3ccccc23)cc1 | – | THP-1 | intracellular, amastigote | 2170 nM
COc1cc(NC(C)CCCNCCNCCNCCCC(C)Nc2cc(OC)cc3cccnc23)c2ncccc2c1.Cl.Cl (centres unmarked) | resazurin | – | promastigote | 2.99 µg/mL
c1ccc(CN2CCN(c3nc(-c4ccccn4)nc4ccccc34)CC2)cc1 | – | THP-1 | intracellular, amastigote | 4200 nM
N=C(N)c1ccc(OCCCCCOc2ccc(C(=N)N)cc2)cc1 | resazurin | – | 72 h, promastigote | 1.65 µg/mL
c1ccc(-c2nc(N3CCCC3)c3ccccc3n2)nc1 | imaging | THP-1 | intracellular, amastigote | 1300 nM
CCCCCCCCCCCCCCCCOP(=O)([O-])OCC[N+](C)(C)C | – | – | promastigote | 4230 nM
C[C@@H]1[C@H](O)[C@@H](C)/C=C/C=C/C=C/C=C/C=C/C=C/C=C/[C@H](O[C@@H]2O[C@H](C)[C@@H](O)[C@H](N)[C@@H]2O)C[C@@H]2O[C@](O)(C[C@@H](O)C[C@@H](O)[C@H](O)CC[C@@H](O)C[C@@H](O)CC(=O)O[C@H]1C)C[C@H](O)[C@H]2C(=O)O | resazurin | – | 72 h, promastigote | 0.57 µg/mL
N=C(N)c1ccc(OCCCCCOc2ccc(C(=N)N)cc2)cc1 | – | – | promastigote | 651 nM
CCCCCCCCCCCCCCCCOP(=O)([O-])OCC[N+](C)(C)C | – | – | intracellular, amastigote | 1830 nM
C[C@@H]1[C@H](O)[C@@H](C)/C=C/C=C/C=C/C=C/C=C/C=C/C=C/[C@H](O[C@@H]2O[C@H](C)[C@@H](O)[C@H](N)[C@@H]2O)C[C@@H]2O[C@](O)(C[C@@H](O)C[C@@H](O)[C@H](O)CC[C@@H](O)C[C@@H](O)CC(=O)O[C@H]1C)C[C@H](O)[C@H]2C(=O)O | – | THP-1 | 5 days, intracellular, amastigote | 400 nM
